Experimental data: ChEMBL document CHEMBL3621094, “Effect of alkyl group on transnitrosation of N-nitrosothiazolidine thiocarboxamides” (Bioorg Med Chem, 2015)

Tests used:
Format in all cases: physicochemical
[1] = Transnitrosation activity assessed as pseudo first order rate constant at 0.45 mM in presence of 5 mM GSH at pH 1.4 at 37 degC under dark condition; settings: pH 1.4, 450 µM
Summary of the method: (§1)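 Pseudo-first-order kobs for GSNO formation was measured at 0.45 mM N-nitrosamine, 5.0 mM GSH with DTPA, and 37 °C, with pH set by HCl (pH-rate profile 1.4–3.3). kobs was the least-squares slope of the initial linear part of ln{[GSNO∞]/([GSNO∞]−[GSNO])} versus time, taking GSNO∞ as the initial nitroso compound level (0.45 mM). There were three separate trials.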

[2] = Transnitrosation activity assessed as pseudo first order rate constant at 0.45 mM in presence of 5 mM GSH at pH 2.8 at 37 degC under dark condition; settings: pH 2.8, 450 µM; summary of the method: as §1
[3] = Transnitrosation activity assessed as S-nitrosoglutathione yield at 0.45 mM in presence of 5 mM GSH at pH 1.5 at 37 degC under dark condition after 24 hrs; settings: pH 1.5, 24 h, 450 µM
Summary of the method: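 Reaction run at 0.45 mM N-nitrosamine and 5.0 mM GSH, with DTPA, at pH 1.5 (HCl) and 37 °C in the dark. After 24 h, yield was calculated as GSNO formed divided by N-nitrosamine consumed.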

[4] = Transnitrosation activity assessed as pseudo first order rate constant at 0.45 mM in presence of 5 mM GSH at pH 3.4 at 37 degC under dark condition; settings: pH 3.4, 450 µM
[5] = Transnitrosation activity assessed as pseudo first order rate constant at 0.45 mM in presence of 5 mM GSH at pH 2 at 37 degC under dark condition; settings: pH 2, 450 µM; summary of the method: as §1
[6] = Transnitrosation activity assessed as pseudo first order rate constant at 0.45 mM in presence of 5 mM GSH at pH 1.7 at 37 degC under dark condition; settings: pH 1.7, 450 µM; summary of the method: as §1
[7] = Transnitrosation activity assessed as pseudo first order rate constant at 0.45 mM in presence of 5 mM GSH at pH 1.5 at 37 degC under dark condition; settings: pH 1.5, 450 µM; summary of the method: as §1
[8] = Transnitrosation activity assessed as pseudo first order rate constant at 0.45 mM in presence of 5 mM GSH at pH 2.2 at 37 degC under dark condition; settings: pH 2.2, 450 µM; summary of the method: as §1
[9] = Transnitrosation activity assessed as compound consumption level at 0.45 mM in presence of 5 mM GSH at pH 1.5 at 37 degC under dark condition after 24 hrs; settings: pH 1.5, 24 h, 450 µM
Summary of the method: (§2)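 Nitrosamine (4.5 mM acetonitrile stock, 0.45 mM final) added to GSH (5.0 mM) with DTPA. The mixture was acidified to pH 1.5 with 0.1 M HCl and held at 37 °C in the dark. GSNO formation was followed against time, and data were taken after 24 h.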

[10] = Transnitrosation activity assessed as S-nitrosoglutathione level at 0.45 mM in presence of 5 mM GSH at pH 1.5 at 37 degC under dark condition; settings: pH 1.5, 450 µM; summary of the method: as §2

Row | SMILES | log K [1] | log K [2] | Activity [3] [%] | log K [4] | log K [5] | log K [6] | K [7] [×10⁻⁷ /s] | log K [8] | Activity [9] [mM] | Activity [10] [mM]
1 | NC(=S)C1CSCN1N=O (stereo not drawn) | -3.73 | -6.16 | 95 | -6.37 | -5.24 | -4.24 | 1301 | -4.73 | 0.45 | 0.43
2 | CNC(=S)C1CSCN1N=O (stereo not drawn) | – | – | 85 | – | – | – | 464 | – | 0.45 | 0.38
3 | CN(C)C(=S)C1CSCN1N=O (stereo not drawn) | – | – | 84 | – | – | – | 405 | – | 0.45 | 0.38
